Measurements: ChEMBL document CHEMBL1154892, “Saponins and polyphenols from Fadogia ancylantha (makoni tea)” (J Nat Prod, 2010)
Values after ≈ are worked out from the molar mass of the structure shown. Active and inactive are the calls of the source. The rule behind the calls is not given here.

Columns and labels:
[1] = tested on: Escherichia coli; assay: Antibacterial activity against Escherichia coli ATCC 8739 after 48 hrs by broth microdilution method; assay type: functional, organism-based
Outline: (§1)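 Broth microdilution in 96-well plates, in duplicate, per NCCLS (2001), ATCC strains. MBC taken as lowest concentration at which no microbial cell survived after 48 h incubation (bacteria) or 5 days (yeast and mold).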

[2] = tested on: Staphylococcus epidermidis; assay: Antibacterial activity against Staphylococcus epidermidis ATCC 12228 after 48 hrs by broth microdilution method; assay type: functional; conditions: ATCC 12228, 48 h; outline: as §1
[3] = tested on: Bacillus spizizenii; assay: Antibacterial activity against Bacillus spizizenii ATCC 6633 after 24 hrs by broth microdilution method; assay type: functional; conditions: ATCC 6633, 24 h
Outline: (§2)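 Broth microdilution in 96-well plates, in duplicate, following NCCLS (2001); ATCC Gram-positive and Gram-negative bacteria, a yeast and a mold. MIC taken as lowest concentration inhibiting microbial growth after 24 h.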

[4] = tested on: Pseudomonas aeruginosa; assay: Antibacterial activity against Pseudomonas aeruginosa ATCC 9027 after 48 hrs by broth microdilution method; assay type: functional; outline: as §1
[5] = tested on: Bacillus spizizenii; assay: Antibacterial activity against Bacillus spizizenii ATCC 6633 after 48 hrs by broth microdilution method; assay type: functional; conditions: ATCC 6633, 48 h; outline: as §1
[6] = tested on: Radical scavenging activity; assay: Antioxidant activity assessed as DPPH radical scavenging activity after 10 mins; assay type: functional
Outline: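 Methanolic sample solution added to DPPH solution (0.025 g/L in MeOH, prepared daily); vehicle alone in control tubes; absorbance read at 515 nm 10 min after start. α-Tocopherol positive control. Triplicate runs; EC50 calculated by Litchfield and Wilcoxon method.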

[7] = tested on: Staphylococcus aureus; assay: Antibacterial activity against Staphylococcus aureus ATCC 6538 after 24 hrs by broth microdilution method; assay type: functional; conditions: ATCC 6538, 24 h; outline: as §2
[8] = tested on: Pseudomonas aeruginosa; assay: Antibacterial activity against Pseudomonas aeruginosa ATCC 9027 after 24 hrs by broth microdilution method; assay type: functional; outline: as §2
[9] = tested on: Staphylococcus aureus; assay: Antibacterial activity against Staphylococcus aureus ATCC 6538 after 48 hrs by broth microdilution method; assay type: functional; conditions: ATCC 6538, 48 h; outline: as §1
[10] = tested on: Staphylococcus epidermidis; assay: Antibacterial activity against Staphylococcus epidermidis ATCC 12228 after 24 hrs by broth microdilution method; assay type: functional; conditions: ATCC 12228, 24 h; outline: as §2
[11] = tested on: Candida albicans; assay: Antifungal activity against Candida albicans ATCC 10231 after 24 hrs by broth microdilution method; assay type: functional; conditions: ATCC 10231, 24 h; outline: as §2
[12] = tested on: Escherichia coli; assay: Antibacterial activity against Escherichia coli ATCC 8739 after 24 hrs by broth microdilution method; assay type: functional; outline: as §2
[13] = tested on: Aspergillus niger; assay: Antifungal activity against Aspergillus niger ATCC 16404 after 5 days by broth microdilution method; assay type: functional; outline: as §1
[14] = tested on: Aspergillus niger; assay: Antifungal activity against Aspergillus niger ATCC 16404 after 24 hrs by broth microdilution method; assay type: functional; conditions: ATCC 16404, 24 h; outline: as §2
[15] = tested on: Candida albicans; assay: Antifungal activity against Candida albicans ATCC 10231 after 5 days by broth microdilution method; assay type: functional; outline: as §1

Structure (SMILES) | MBC [1] | MBC [2] [mg/L] | MIC [3] [mg/L] | MBC [4] | MBC [5] [mg/L] | EC50 [6] [mg/L] | MIC [7] [mg/L] | MIC ([8]; ATCC 9027, 24 h) [mg/L] | MBC [9] [mg/L] | MIC [10] [mg/L] | MIC [11] [mg/L] | MIC [12] | MBC [13] | MIC [14] [mg/L] | MBC [15] | MIC [8] | MIC ([12]; ATCC 8739, 24 h) [mg/L] | MBC ([4]; ATCC 9027, 48 h) [mg/L] | MBC ([15]; ATCC 10231, 120 h) [mg/L] | MBC ([13]; ATCC 16404, 120 h) [mg/L]
O=c1cc(-c2ccc(O)c(O)c2)oc2cc(O[C@@H]3O[C@H](CO)[C@@H](O)[C@H](O)[C@H]3O)ccc12 | inactive | 4000 (≈ 9.25 mM) | 1000 (≈ 2.31 mM) | inactive | 1000 (≈ 2.31 mM) | 28.4 (≈ 0.0657 mM) | 2000 (≈ 4.63 mM) | 4000 (≈ 9.25 mM) | 4000 (≈ 9.25 mM) | 500 (≈ 1.16 mM) | 4000 (≈ 9.25 mM) | inactive | inactive | 1000 (≈ 2.31 mM) | inactive |  |  |  |  | 
Cc1c(C)c2c(c(C)c1O)CC[C@@](C)(CCC[C@H](C)CCC[C@H](C)CCCC(C)C)O2 [ALPHA-TOCOPHEROL] |  |  |  |  |  | 10.1 (≈ 0.0234 mM) |  |  |  |  |  |  |  |  |  |  |  |  |  | 
O=C(CCc1ccc(O)cc1)c1ccc(O[C@@H]2O[C@H](CO)[C@@H](O)[C@H](O)[C@H]2O)cc1O [CONFUSOSIDE] | inactive | 2000 (≈ 4.76 mM) | 120 (≈ 0.285 mM) | inactive | 1000 (≈ 2.38 mM) | > 1000 | 4000 (≈ 9.51 mM) |  | 4000 (≈ 9.51 mM) | 1000 (≈ 2.38 mM) | 4000 (≈ 9.51 mM) |  | inactive | 120 (≈ 0.285 mM) | inactive | inactive | 2000 (≈ 4.76 mM) |  |  | 
O=C(CCc1ccc(O)cc1)c1ccc(O)cc1O [DAVIDIGENIN] | inactive | 500 (≈ 1.94 mM) | 120 (≈ 0.465 mM) |  | 500 (≈ 1.94 mM) | > 1000 | 120 (≈ 0.465 mM) | 2000 (≈ 7.74 mM) | 500 (≈ 1.94 mM) | 250 (≈ 0.968 mM) | 1000 (≈ 3.87 mM) |  | inactive | 120 (≈ 0.465 mM) |  |  | 4000 (≈ 15.5 mM) | 4000 (≈ 15.5 mM) | 2000 (≈ 7.74 mM) | 
O=c1c(O[C@@H]2O[C@H](CO)[C@@H](O)[C@H](O)[C@H]2O)c(-c2ccc(O)c(O)c2)oc2cc(O)cc(O)c12 [ISOQUERCETIN] | inactive | 4000 (≈ 8.61 mM) | 1000 (≈ 2.15 mM) | inactive | 2000 (≈ 4.31 mM) | 20.4 (≈ 0.0439 mM) | 4000 (≈ 8.61 mM) |  | 4000 (≈ 8.61 mM) | 1000 (≈ 2.15 mM) | 4000 (≈ 8.61 mM) | inactive |  | 2000 (≈ 4.31 mM) | inactive | inactive |  |  |  | 4000 (≈ 8.61 mM)
